Experimental data gathered from unrelated publications.
Lines come from different studies, so protocols differ.
Target: 5'-AMP-activated protein kinase catalytic subunit alpha-2 (PRKAA2, Homo sapiens, UniProt P54646)

Cc1c(NC(=O)c2cc(C(N)=O)nc3cc(F)ccc23)c(C(F)(F)F)nn1Cc1ccc(C#N)cc1  remaining binding (cell-free assay; competition with immobilised ligand; 1 µM): 100%
O=C(c1ccc(Nc2ncc(Cl)c(-c3ccc(Cl)s3)n2)cc1)N1CCC(N2CCCC2)CC1  remaining binding (binding; competition with immobilised ligand; 1 µM): 8.2%
COc1cnc(Nc2cccc(S(N)(=O)=O)c2)nc1N1CCN(c2ccccc2)C(=O)C1  remaining binding (binding; competition with immobilised ligand; 1 µM): 100%
Cc1c[nH]c2nccc(Oc3c(F)cc(Nc4cc(Cl)nc(N)n4)cc3F)c12  remaining binding (cell-free assay; competition with immobilised ligand; 0.1 µM): 89%
CNC(=O)[C@@H]1CC[C@@H](n2c(-c3ccc4cnccc4c3)nc3ccc(C(=O)NCc4cccc(C(N)=O)c4)cc32)C1  remaining binding (binding; competition with immobilised ligand; 1 µM): 91%
O=C(c1ccc(Nc2nccc(-c3cc4ccccc4s3)n2)cc1)N1CCC(N2CCCC2)CC1  remaining binding (binding; competition with immobilised ligand; 1 µM): 31%
CC1=C(C#N)[C@@H](c2ccc3[nH]nc(C)c3c2)C(C#N)=C(c2ccc(Cl)cc2)N1  remaining binding (cell-free assay; competition with immobilised ligand; 1 µM): 95.3%
CN(c1nccc(-c2cnn3ncccc23)n1)C1CC1  remaining binding (binding; 1 µM): 100%
O=C(Nc1c[nH]nc1C(=O)NC1CCNCC1)c1cc(F)cc(F)c1  remaining binding (binding; competition with immobilised ligand; 1 µM): 100%
F[C@@H]1CCN(c2nccc(-c3cnn4ncccc34)n2)C1  remaining binding (binding; 1 µM): 100%
CNC(=O)Nc1ccc2c(c1)[C@@]1(CC2)OC(=O)N(CC(=O)N(Cc2ccc(F)cc2)[C@@H](C)C(F)(F)F)C1=O  remaining binding (cell-free assay; competition with immobilised ligand; 1 µM): 57%
C=CC(=O)N1CCC(C(=O)NCC(=O)N2CCN(c3nc(-c4cnc(N)nc4C(F)F)nc(N4CCOCC4)n3)CC2)CC1  remaining binding (binding; competition with immobilised ligand; 1 µM): 100%
CC1CCCN1c1nccc(-c2cnn3ncccc23)n1 (stereo not shown)  remaining binding (binding; 1 µM): 100%
Cc1cnc(Nc2ccc(C(=O)N3CCC(N4CCCC4)CC3)cc2)nc1-c1cc2ccccc2s1  remaining binding (binding; competition with immobilised ligand; 1 µM): 7%
C[C@H]1CCN(c2nccc(-c3cnn4ncccc34)n2)C1  remaining binding (binding; 1 µM): 84%
c1cncc(-c2cccc(Nc3nccc(NC4CCCCC4)n3)c2)c1  remaining binding (binding; competition with immobilised ligand; 10 µM): 23%
CN(C)c1ncc(F)c(-c2cnn3ncccc23)n1  remaining binding (binding; 1 µM): 100%
C[C@H](c1ccc(F)cc1)N(Cc1cccc(C(=O)O)c1)C(=O)c1cnc2ccccc2c1  remaining binding (cell-free assay; competition with immobilised ligand; 1 µM): 100%
N[C@H]1CCN(c2nccc(-c3cnn4ncccc34)n2)C1  remaining binding (binding; 1 µM): 100%
FC(F)(F)Oc1cccc(-c2cnc3ccc(-c4ccncc4)nn23)c1  remaining binding (cell-free assay; competition with immobilised ligand; 5 µM): 80%
CNC(=O)Nc1ccc2c(c1)CC[C@@]21OC(=O)N(CC(=O)N(Cc2ccc(F)cc2)[C@@H](C)C(F)(F)F)C1=O  remaining binding (cell-free assay; competition with immobilised ligand; 1 µM): 99%
CN(C)c1nccc(-c2cnn3ncccc23)n1  remaining binding (binding; 1 µM): 100%
